The text below walks through data of paper PMC3810942 (FEBS letters, 2013).

“Also recorded” adds a separate entry of the source.

In test [1] the target is T1, AVP-pVIc complexes (Human adenovirus C serotype 2, UniProt P03252). The test is described as follows: Inhibition of AVP-pVIc complexes, fluorogenic substrate assay. The format is biochemical, adenovirus serotype 2.
A further test has as its target T2, Trypsin (Bos taurus, UniProt P00760).
T2 sequence (P00760 24-246): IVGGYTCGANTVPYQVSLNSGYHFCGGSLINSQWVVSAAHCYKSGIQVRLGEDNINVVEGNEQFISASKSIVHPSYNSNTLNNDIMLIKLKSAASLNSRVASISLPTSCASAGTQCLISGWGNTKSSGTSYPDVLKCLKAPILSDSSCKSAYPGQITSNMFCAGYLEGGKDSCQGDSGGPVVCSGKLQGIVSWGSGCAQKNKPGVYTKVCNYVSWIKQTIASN
The test is described as follows: Selectivity assay with trypsin. The class given is biochemical. In a few lines:
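TPCK-treated trypsin was exposed to increasing compound at 21°C in 25 mM HEPES with 1 mM CaCl₂. Substrate hydrolysis was tracked as fluorescence increase (ex 496/em 523 nm). Rates were normalized to the no-inhibitor rate and expressed as % activity.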

Test [2] addresses AVP (adenovirus proteinase) (Human adenovirus C serotype 2, UniProt P03252). The test is described as follows: Inhibition of AVP. The class given is biochemical, adenovirus serotype 2. In short, it runs like this: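 Purified adenovirus type 2 AVP was pre-incubated 9 min at 21°C with varied compound in 5 mM NaCl, 20 mM Tris-HCl pH 8, 0.025% DDM, 0.1 mM DTT. pVIc was then added to 20 μM for another 9 min. Rates with 5 μM (Cbz-Leu-Arg-Gly-Gly-NH)₂-Rhodamine were read every 10 s (ex 496/em 523 nm). IC50 came from a four-parameter logistic fit of initial rates.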

In the next test the target is T3, Papain (Carica papaya, UniProt P00784).
T3 sequence (P00784 134-345): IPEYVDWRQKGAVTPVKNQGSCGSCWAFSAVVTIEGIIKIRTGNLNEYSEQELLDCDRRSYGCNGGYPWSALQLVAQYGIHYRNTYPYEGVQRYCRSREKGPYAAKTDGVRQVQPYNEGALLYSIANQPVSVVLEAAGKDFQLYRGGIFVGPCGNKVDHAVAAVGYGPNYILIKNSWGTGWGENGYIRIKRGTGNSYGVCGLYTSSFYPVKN
The test is described as follows: Selectivity assay with papain. The class given is biochemical. In short, it runs like this:
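Papain was incubated with increasing compound for 10 min at 21°C in 25 mM sodium acetate with 1 mM DTT. Hydrolysis of the fluorogenic substrate was followed over time (ex 496/em 523 nm). Rates were normalized to the rate without inhibitor and reported as % activity.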

Test [3] concerns AVP and AVP-pVIc complexes. Nature of the test: Coarse screening of structural derivatives for enzyme inhibitors. The class given is biochemical, adenovirus serotype 2. As to conditions: 40 μM compound, 150 mM NaCl, 0.3 μM enzyme. In a few lines: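 AVP (adenovirus type 2, E. coli-expressed) or AVP-pVIc complexes (75 μM each, overnight at 4°C with 20 mM β-mercaptoethanol) were pre-incubated 9 min at 21°C with compound from 10 mM DMSO stock. Buffer was 20 mM Tris-HCl pH 8, 0.025% DDM, 0.1 mM DTT. For AVP, 40 μM pVIc was then added for 9 min more. Initial rates with 5 μM (Cbz-Leu-Arg-Gly-Gly-NH)₂-Rhodamine (ex 496/em 523 nm) were normalized to the no-inhibitor rate.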

The target of test [4] is T1, AVP-pVIc complexes. The test is described as follows: Competitive inhibition of AVP-pVIc complexes. The format is biochemical, adenovirus serotype 2.
A further test has as its target AVP (Human adenovirus C serotype 2, UniProt P03252). Nature of the test: Mixed inhibition of AVP. The class given is biochemical, adenovirus serotype 2.
For test [5], the target named is Adenovirus proteinase (AVP) (Human adenovirus 2) (UniProt P03252). As to conditions: cited from earlier work.
[6] abbreviates: 20 pM trypsin, 10 min, pH 7.5, 10 μM (Ile-Pro-Arg-NH)2-Rhodamine.
Where [7] appears, read: 0.18 μM papain, pH 5, 10 μM (Phe-Arg-NH)2-Rhodamine.
[8] abbreviates: concentrations 50-fold higher than that inhibiting AVP or AVP-pVIc by more than 90%.
Setting [9] is: best fitting model, SigmaPlot Kinetic Module.

In general, IC50 refers to the concentration needed to halve the response being measured. Broadly, the Ki is a measure of affinity in units of concentration, obtained from inhibition or displacement. A higher Ki goes with a looser hold on the target. What is called Kd is the equilibrium constant for the complex coming apart.

AVP, sequence (P03252 whole entry): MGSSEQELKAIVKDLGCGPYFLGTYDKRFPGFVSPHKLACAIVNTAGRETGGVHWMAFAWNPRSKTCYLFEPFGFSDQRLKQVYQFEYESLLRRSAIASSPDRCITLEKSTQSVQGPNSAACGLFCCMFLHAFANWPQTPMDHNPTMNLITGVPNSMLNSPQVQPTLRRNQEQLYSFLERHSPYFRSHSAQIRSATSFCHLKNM
T1 sequence (P03252 whole entry, one chain of several): as the sequence (P03252 whole entry) above
AVP (adenovirus proteinase), sequence (P03252 whole entry): as above
pVIc, sequence (P03274 whole entry, looked up): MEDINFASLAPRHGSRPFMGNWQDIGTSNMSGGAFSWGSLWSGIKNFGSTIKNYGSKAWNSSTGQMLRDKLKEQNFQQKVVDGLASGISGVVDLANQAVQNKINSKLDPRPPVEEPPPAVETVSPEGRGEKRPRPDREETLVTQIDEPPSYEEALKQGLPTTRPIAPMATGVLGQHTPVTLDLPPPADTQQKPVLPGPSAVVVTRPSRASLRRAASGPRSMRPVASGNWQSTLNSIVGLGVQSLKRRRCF
Adenovirus proteinase (AVP) (Human adenovirus 2), sequence (P03252 whole entry): as the sequence (P03252 whole entry) above

`O=C1CN2CCN(CC2)CC(=O)Nc2ccc(cc2)S(=O)(=O)c2ccc(cc2)NC(=O)CN2CCN(CC2)CC(=O)Nc2ccc(cc2)S(=O)(=O)c2ccc(cc2)N1` [NSC 36806, 2,21-dithia-7,10,13,16,26,29,32,35-octaazaheptacyclo[34.2.2.23,6.210,13.217, 20.222,25.229,32]pentaconta-1(38),3,5,17,19,22,24,36,39,43,45,49-dodecaene-8,15,27,34-tetrone 2,2,21,21-tetraoxide]: the midpoint of inhibition against AVP-pVIc complexes [1], the IC50, lay at 18000 nM. The Inhibition of trypsin result at Trypsin (setting [6]) is “did not inhibit”.
With `CC(C)CCN(CCC(C)C)CC(=O)Nc1ccc(S(=O)(=O)c2ccc(NC(=O)CN(CCC(C)C)CCC(C)C)cc2)cc1` [NSC 37248, 2-[bis(3-methylbutyl)amino]-N-[4-[4-[[2-[bis(3-methylbutyl)amino]acetyl]amino]phenyl]sulfonylphenyl]acetamide], the IC50 in test [2] was 880 nM; at AVP-pVIc complexes [1], 2100 nM. Besides, the Inhibition of trypsin result at Trypsin (setting [6]) is given as “No Inhibition”. For the same molecule, at Papain (setting [7]), the Inhibition of papain result is given as “No Inhibition”. The “Inhibition in coarse screen” value in test [3] is “inhibit either the activation of AVP or the activity of AVP-pVIc complexes; also recorded: effective inhibitors”.
For the molecule `O=C(CN(C1CCCCC1)C1CCCCC1)Nc1ccc(S(=O)(=O)c2ccc(NC(=O)CN(C3CCCCC3)C3CCCCC3)cc2)cc1` [NSC 37249, 2-(dicyclohexylamino)-N-[4-[4-[[2-(dicyclohexylamino)acetyl]amino]phenyl]sulfonylphenyl]acetamide], the results for the IC50 (in test [2]; on AVP-pVIc complexes [1]) were 140 nM and 490 nM, respectively. The Inhibition of trypsin entry on Trypsin (setting [6]) is reported as “No Inhibition”; on Trypsin (setting [8]), “did not inhibit”; at Trypsin (concentrations up to 18 μM) it was “no inhibition was observed”. Further, the results for the Inhibition of papain entry on Papain (setting [7]), at Papain (setting [8]) and at Papain (concentrations up to 50-fold the Ki for AVP) were “No Inhibition”, “did not inhibit” and “no inhibition was observed”, respectively. Further, the Ki on AVP-pVIc complexes [4] (Ki AVP:pVIc, competitive inhibition model, substrate 2.5-20 μM) was found to be 403 nM; at AVP it was 150 nM. Also, the “Type of inhibition, AVP-pVIc complexes” value on AVP-pVIc complexes [4] (setting [9]) is recorded as “Competitive Inhibition; also recorded: competitive inhibitor”. Besides, the “Type of inhibition, AVP” value on AVP (setting [9]) is “Mixed Inhibition”. Besides, the “Inhibition in coarse screen” value in test [3] is “inhibit either the activation of AVP or the activity of AVP-pVIc complexes; also recorded: effective inhibitors”.
Turning to `CC1COCC(C)N1CC(=O)Nc1ccc(S(=O)(=O)c2ccc(NC(=O)CN3C(C)COCC3C)cc2)cc1` (centres unmarked) [NSC 106702, 2-(3,5-dimethylmorpholin-4-yl)-N-[4-[4-[[2-(3,5-dimethylmorpholin-4-yl)acetyl]amino]phenyl]sulfonylphenyl] acetamide], the “Inhibition in coarse screen” value in test [3] is on record as “inhibit either the activation of AVP or the activity of AVP-pVIc complexes”.
For `O=C(Nc1ccc(S(=O)(=O)c2ccc(NC(=O)C(F)(F)N3CCOCC3)cc2)cc1)C(F)(F)N1CCOCC1` [NSC 106721, N-[4-[4-[(2,2-difluoro-2-morpholin-4-ylacetyl)amino]phenyl]sulfonylphenyl]-2,2-difluoro-2-morpholin-4-ylacetamide], the “Inhibition in coarse screen” value in test [3] is “inhibit either the activation of AVP or the activity of AVP-pVIc complexes”.
Regarding pVIc (from UniProt P03274), in test [5], the Kd is 4400 nM.
